For the data set, the system named is MS2 coat protein. Nature of the data set: apparent Kd, MS2 coat protein; higher = weaker binding; RNA-MaP array; FMN 200 µM where present. A digest of the protocol:
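The apparent Kd comes from binding curves fitted cluster by cluster, filtered, and summarised as a median. Those curves followed SNAP-549-labelled MS2 coat protein from 0.7 or 1.5 nM, doubling to 3 µM, on Illumina sequencing-chip clusters where stalled E. coli RNA polymerase had transcribed the designs, without and then with constant ligand. The buffer was 100 mM Tris-HCl pH 7.5, 80 mM KCl, 4 mM MgCl2, BSA, DTT, yeast tRNA and Tween-20, and green signal was normalised to red-channel RNA signal and control-cluster median Fmax.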

The mark [1] stands for this setting: designed as: OFF switch for flavin mononucleotide, no ligand.
Setting [2] is: ligand present: flavin mononucleotide, designed as: OFF switch for flavin mononucleotide.
The mark [3] stands for this setting: designed as: ON switch for flavin mononucleotide, no ligand.
Setting [4] is: ligand present: flavin mononucleotide, designed as: ON switch for flavin mononucleotide.

As to “GUCAUGUGAGGAUAUGUAGCCACGAAAUCUUGUAGAGGCAGACAGAAGGCACAUGAGGAUCACCCAUGUGUUUU”, the apparent Kd (commonly a dissociation constant that holds for the conditions of the assay) is, setting by setting: under setting [1], 31.6 nM; under setting [2], 258 nM.
Consider “GUCGGAAACGACAAAAGUAUGGAUCCAGAAGGCAUGACACAUGAGGAUCACCCAUGUCUAAGAUAUGAGGAUAUGGAUCCAUAC”, for which the “apparent Kd” value is 4.97 nM under setting [3] and 4.71 nM under setting [4].
Consider “CGCUGGUGACAGCAUCCAUCAAAACAUGAGGAUCACCCAUGUAGAAGGCUGUACGGUUACCGUACAGAGGAUAUACAAUGAUGU”, for which the “apparent Kd” value reads like this: under setting [1], 16 nM; under setting [2], 27.2 nM.
For “AUGCCCGGAGGAUAUACACUAAAAGUCCGGUGCUAGGGUAGACAUGAGGAUCACCCAUGUAGAAGGCCGAGGCA”, in that order: 53.2 nM and 101 nM.
“ACGGUGGUCACAGGAUAUCCGGCCCGCGUGCCUGGAGAAGGGUGACUCAGAACCACAUGAGGAUCACCCAUGUGCCUUGCCGUA”: the “apparent Kd” value under setting [3] was 92.1 nM and the “apparent Kd” value under setting [4] was 31.9 nM.
As for “UCUAUCAGAGGAUAUACAUGAGGAUCACCCAUGUCAGUCGAACGGGAUGGAAGGUUAGGUAGAAGGUUGUAGAU”, the “apparent Kd” value under setting [1] was determined as 39.8 nM and the “apparent Kd” value under setting [2] is 41.2 nM.
For “AUAAUGCGAGGAUAUACAUGAGGAUCACCCAUGUAAUUCCAUCGGAGAGCCACAUUUCGUAGAAGGUGCAUUUA”, in that order: 15.4 nM and 15.4 nM.
For “UAAUCUGGUCAGGAUAUCGGUGCACAGUGCACAGGAGAAGGGACCACAUGAGGAUCACCCAUGUAGGCUCUCCU”, in that order: 17.8 nM and 24.4 nM.
Consider “ACUAGAUGAGGAUAUGCAUGUUUUCAUGUUCUUCUAGAUUAACAUGAGGAUCACCCAUGUAGAAGGCGUCUUUU”, for which the “apparent Kd” value reads like this: under setting [1], 21.4 nM; under setting [2], 32 nM.
Turning to “UUAAAUCAUGUAGGAUAUGCAUGGCGAAGCUACGCAGAAGGACAUGAGGAUCACCCAUGUUAAAGCUUCCGAGUUCGGAGGCAA”, the “apparent Kd” value reads like this: under setting [1], 114 nM; under setting [2], 266 nM.
As to “AAGACAUGAGGAUCACCCAUGUAAAGACCGGUCGAUCAAGGUGAGGAUAUACAAUAAUUGAUAGGGUAGAAGGCACUGGGUUGA”, the “apparent Kd” value reads like this: under setting [3], 286 nM; under setting [4], 148 nM.
For “GGCGGAGACGUUAACAUGAGGAUCACCCAUGUCGAAGGAGAUGAGGAUAUCGCAUACGAUGUAUGUGAGAAGGCAUGGUCUGCC”, in that order: 30 nM and 10.6 nM.
For the sequence “CUGUCGAUAUCAGGAUAUCGUUUACAUACAUGAGGAUCACCCAUGUAGAUGAUCAGCCUAAUAUACGAGAAGGGAUAUCGAUAG”, the “apparent Kd” value under setting [3] is 9.26 nM and the “apparent Kd” value under setting [4] turned out to be 8.59 nM.
As for “ACAUGGUAGUAGAAGGGUAUUACUUUAGAAUCAACCAUUAGUUUAUUUUAUACAGGAUAUGCUAACAUGAGGAUCACCCAUGUU”, the “apparent Kd” value runs as follows: under setting [1], 10.4 nM; under setting [2], 8.25 nM.
For “CUCUAUCAUGUAGGAUAUGCGUGUCGAAGCUAUGCAGAAGGACAUGAGGAUCACCCAUGUCUUUCUGUCUGCGGACGGACAGGG” the same measures were 14.9 nM and 18.2 nM.
On to “GGAUAGGACAGAGGAUAUACGUGCUAGAGAUACUAGCAAAAUUUUCUCACAUGAGGAUCACCCAUGUAGAAGGCUGUCCUAUCG”, for which the “apparent Kd” value was determined as 5.08 nM under setting [1] and 17.4 nM under setting [2].
For “GCGUUAAAGAUCCAUUUUUACAACAUGAGGAUCACCCAUGUGCAGGAUAUCGAAUGUUUUAUAUUCGAGAAGGGCAAUUUCCGC” the same measures were 70.3 nM and 99.3 nM.
As for “ACAUGAGGAUCACCCAUGUGGAGUGAAGAAGGUGGUUACUUAAGACUCUCCCAUGUACUUAGGACUGAGGAUAUUCUAAUAUUU”, the “apparent Kd” value is, setting by setting: under setting [3], 82.3 nM; under setting [4], 45.9 nM.
As to “UAUUUAUUAGAGAAGGUACAUACAAUUAACAACAUACAUGAGGAUCACCCAUGUUGGUGAAUAAGUAAGGAUAUUUAAUACUUU”, the “apparent Kd” value under setting [1] turned out to be 31.3 nM and the “apparent Kd” value under setting [2] was 17.6 nM.
For “AUUAUUUUCGAAGGAUAUGGAUACAUGAGGAUCACCCAUGUAUAAAAUGUGAUCAAUUAUAUGAUCCAGAAGGUCGUUGUUUAU” the same measures were 80.8 nM and 257 nM.
For “AUAUUAAGUGUGAGGAUAUGCUGGUCCUUGGAUCAGCAGAAGGCACAUGAGGAUCACCCAUGUAAUAUAUUUAA”, in that order: 102 nM and 306 nM.
For “CCUAUGUGAGGAUAUCACUGGUCUUUUCAUUAGAUGAUCAGUGAGAAGGCACAUGAGGAUCACCCAUGUCAGUG” the same measures were 90.7 nM and 26.7 nM.
In the case of “GGAAAACAUGAGGAUCACCCAUGUGAGGAUAUCGAUGUCCAGAGAGAGGUGCGGGACUCGAGAAGGCACUUGGA”, the “apparent Kd” value by setting is: under setting [1], 44.5 nM; under setting [2], 87.5 nM.
“CGCAUUCCGUAGAAGGGUGACAUGAGGAUCACCCAUGUGCGAGCCGAGGGAGUCAGCGGCUCGCCACAGGAUAUACGGAGCACG”: the “apparent Kd” value by setting is: under setting [3], 87.3 nM; under setting [4], 84.8 nM.
With “CCUUAACAUGAGGAUCACCCAUGUGAGGAUAUGAUGCAGCAGUGGUCUACGCUGUGCAUCAGAAGGUACAUGGU”, the “apparent Kd” value turned out to be 35.9 nM under setting [1] and 145 nM under setting [2].
As to “AAUAUGUUGCAGAAGGCCAUGUUGUGGUAGUGCCUCAUGACAUGAGGAUCACCCAUGUCUGUGAUGGAGGAUAUGCAAUAUAUU”, the “apparent Kd” value reads like this: under setting [1], 8.15 nM; under setting [2], 37 nM.
For “CUCGUUAUGUUAGGAUAUGAUGCAUCCCGAUAAUCAGAAGGAACAUGAGGAUCACCCAUGUGACAUUUGGUGAAUACAAGCCAG” the same measures were 6.79 nM and 7.96 nM.
Turning to “GGAUAGGACAGAGGAUAUACGUGCUAGAGAUACGAGCAAAAUUUCCUCACAUGAGGAUCACCCAUGUAGAAGGCUGUCCUAUCG”, the “apparent Kd” value was 32.5 nM under setting [1] and 578 nM under setting [2].
For “UACAUGAGGAUCACCCAUGUUUUGUCGUGUAUGGUAUUUAUCUAGGAUAUCAUUUUAGUUAGUUAUGAGAAGGAGAAUAUUAAU” the same measures were 32.2 nM and 31.6 nM.
Turning to “UGUUGUAUUACAGGAUAUCUAGUAAUUUUAUUUAGAGAAGGGUAUUCACAUGAGGAUCACCCAUGUAUAUACGAGGAAGUUGUG”, the “apparent Kd” value is, setting by setting: under setting [3], 37 nM; under setting [4], 39.7 nM.
For “CAGGAGAACACAGGAUAUCCGUAAAACAUGAGGAUCACCCAUGUUUGUGGCCCGCCAGGGCUGACGGAGAAGGGUGACUCGCAC” the same measures were 6.69 nM and 5.61 nM.
Turning to “UGGUUGUGUGUUAGGAUAUGGUCUGGUGUUUCGGGCUAGAAGGGACAUGAGGAUCACCCAUGUGGCUGGCGGGU”, the “apparent Kd” value is, setting by setting: under setting [1], 127 nM; under setting [2], 126 nM.
For the sequence “GUAUUUAGAUAAGGAUAUAAGUCUAGGACAUGAGGAUCACCCAUGUGUGUCUUAGAAGGUAUUUGGGUAAUAUUGUUACAGUAA”, the “apparent Kd” value under setting [3] was found to be 160 nM and the “apparent Kd” value under setting [4] was determined as 114 nM.
As to “GGUGGACAUGAGGAUCACCCAUGUGAGGAUAUCGGCUAUCUACUCGCUGACGGCUGCUCGAGAAGGCGCAUUGU”, the “apparent Kd” value was determined as 62.1 nM under setting [1] and 58.8 nM under setting [2].
For “UUUUAGUGAGGAUAUGUGGCUUCGAUCGUGAGAUCGAGGCUACAGAAGGCACAUGAGGAUCACCCAUGUUCCUG” the same measures were 15.7 nM and 55.7 nM.
“GGCACACAUGAGGAUCACCCAUGUGAGGAUAUGGUGCGAUCGUCGAAAGACGAUAGCACCAGAAGGCACAUGCC”: the “apparent Kd” value by setting is: under setting [1], 18.2 nM; under setting [2], 39.5 nM.
For “CAGGGUCGUAUUCAGCCCGUCCACAUGAGGAUCACCCAUGUCAAGGAUAUAGCUUAAAAUACAAACUAGAAGGUGACGCUGGGU”, in that order: 21.7 nM and 83.8 nM.
For “ACGCCCUGAGGAUAUCUUAUGCCGCACAUGAGGAUCACCCAUGUUCUCCUCCGGGCUCCGAGAGAAGGCAGGCCCA”, in that order: 8.82 nM and 10.2 nM.
For “UUUAUGUGAGGAUAUCAGUAGUAAAAAAAUAAAAUUACUACUGAGAAGGCACAUGAGGAUCACCCAUGUCCUUC”, the “apparent Kd” value was 18.6 nM under setting [1] and 20 nM under setting [2].
Consider “GCACGGCAUGUAGGAUAUGCAUAGCAUUGCUAUGCAGAAGGACAUGAGGAUCACCCAUGUAUGUAUUCCAUACAUUUCCCGUGC”, for which the “apparent Kd” value under setting [1] was 5.5 nM and the “apparent Kd” value under setting [2] turned out to be 7.65 nM.
As to “GCCAUCGCAUGAGGAUAUGCUCCGGUUUCCGGAGCAGAAGGCAUGUCAUAAGACAUGAGGAUCACCCAUGUAGCUAAGAUGGCA”, the “apparent Kd” value is, setting by setting: under setting [3], 307 nM; under setting [4], 11.9 nM.
As for “AGUCAUACAGGAUAUACAUGAGGAUCACCCAUGUAAAUCCUAAAAAGAAAAACCUCUUGUAGAAGGGUAUGACA”, the “apparent Kd” value turned out to be 14.3 nM under setting [1] and 16.3 nM under setting [2].
For “UGUCGGAGCAGAGGAUAUACAUGAGGAUCACCCAUGUAAAUGAAAGAUAGCUCGAAACGAGCAAAGUAGAAGGCUGCUCCGACA”, in that order: 14.9 nM and 24.7 nM.
Consider “AUAUAGAUGGUCAGGAUAUGCUAGUGGUAACAGUAGCAGAAGGGACAUGAGGAUCACCCAUGUGGAUACUGCUC”, for which the “apparent Kd” value is, setting by setting: under setting [1], 23.9 nM; under setting [2], 93.6 nM.
As for “UUUAAUCGAAACAUGAGGAUCACCCAUGUGUUGUAAUUAACAUAGGAUAUUUGUAUACUUUUGUAAGAGAAGGAUGAUAAUACU”, the “apparent Kd” value under setting [3] was 22.4 nM and the “apparent Kd” value under setting [4] stood at 15.8 nM.
“UCAUGUUAGCAGGAUAUGCUAUUUAUUUUUUAUGCAGAAGGGCUUACAUGAGGAUCACCCAUGUAUUAAGUUUU”: the “apparent Kd” value turned out to be 154 nM under setting [1] and 19.1 nM under setting [2].
On to “GUGGAGUAAGGAUAUACAUGAGGAUCACCCAUGUGAGGGUAUGAGAAGGGAAUGAGAGGUAGAAGGUACGAGGG”, for which the “apparent Kd” value came out at 172 nM under setting [1] and 107 nM under setting [2].
“UGUAUGGACAGAGGAUAUACGGAUAGGAUCUACUAUCUUCCUUAAAUAACAUGAGGAUCACCCAUGUAGAAGGCUGUCCAUACU”: the “apparent Kd” value under setting [1] is 19 nM and the “apparent Kd” value under setting [2] worked out at 74.7 nM.

The values above are taken from the EternaBench riboswitch data.
